Measurements as given in PMC6585996 (Clinical Pharmacology in Drug Development, 2018).
Entries after “also recorded” stand apart in the source; their conditions may differ. Like-named read-outs stand apart in the source and are kept apart here.

Tests used:
[1] = assay type: in vivo, human
Summary of the method: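 Healthy adults aged 18–65 years (≥50 kg, BMI 18.5–31.0 kg/m2) were randomised 1:1 to a two-period crossover. Each received a single oral 30 mg tablet after ≥10 h fasting or within 30 min of a high-fat meal (~53% fat, ~870 calories), with a 14-day washout. Plasma was sampled predose to 168 h and assayed by protein precipitation plus LC-MS/MS (LLOQ 25 ng/mL, ULOQ 25,000 ng/mL). Parameters were noncompartmental. GLS mean ratios (90% CI) came from a mixed-effects model with treatment and period as fixed effects and participant as random.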

[2] = Safety assessments in the phase 1 food-effect study; assay type: in vivo, human
HIV‐1 = conditions: cited from earlier work
[3] = cited from earlier work
serum albumin = conditions: cited from earlier work
[4] = system: uridine diphosphate glucuronosyltransferase (UGT)1A1, UGT1A9; conditions: forms glucuronic acid conjugates; minor contribution by UGT1A9; cited from earlier work
OATP = conditions: cited from earlier work
[5] = coadministered rifampin; cited from earlier work
[6] = single-dose oral 30 mg, fasted conditions, cited from earlier work
[7] = 30 mg with a moderate-fat meal; ref Supplemental Data; cited from earlier work
[8] = 10‐ and 30‐mg doses, early prototype formulations; ref Supplemental Data; cited from earlier work
[9] = cited from earlier work; remark: listed apart in the source
[10] = cited from earlier work; remark: listed apart in the source
[11] = cited from earlier work; remark: listed apart in the source
[12] = 30-mg single oral dose, high-fat meal, n = 21
[13] = Fasted State vs High‐Fat Meal, 30-mg single dose, n = 21
[14] = high-fat meal compared with fasting state, 30 mg oral

Q: Which “effect of high-fat meal on tmax and t1/2” value ([1]; 30 mg oral, high-fat meal vs fasting) does the source give for `C[C@H]1CO[C@@H]2Cn3cc(C(=O)NCc4ccc(F)cc4F)c(=O)c(O)c3C(=O)N12` [cabotegravir, Cabotegravir] here?
A: The value was “Neither tmax nor t1/2 was affected”.

Q: What about the “CL/F, Mean (SD)” value ([1]; 30-mg single oral dose, fasted state, n = 21) of the same compound?
A: Its value is 0.218 (0.0611) L/h.

Q: What about the “CL/F, Mean (SD)” value [1, 12] of the same compound?
A: The value was 0.191 (0.0553) L/h.

Q: What about the “t1/2, Mean (SD)” value [1, 12] of the same compound?
A: The value was 41.1 (6.57) h.

Q: And the “peak concentration of the one participant excluded from PK analysis” value ([1]; 2 hours after dosing, fasting conditions, 30 mg oral)?
A: Its value is 0.0987 µg/mL.

Q: What about the “AUC0‐∞, GLS Mean Ratio (90% CI)” value [1, 13] of the same compound?
A: The value was 1.14 (1.02‐1.28).

Q: What about the “C24, GLS Mean Ratio (90% CI)” value [1, 13] of the same compound?
A: The value was 1.17 (1.04‐1.30).

Q: What about the “CL/F, GLS Mean Ratio (90% CI)” value [1, 13] of the same compound?
A: Its value is 0.875 (0.785‐0.977).

Q: What about the “Cmax, GLS Mean Ratio (90% CI)” value [1, 13] of the same compound?
A: Its value is 1.14 (1.03‐1.27).

Q: What about the “t1/2, GLS Mean Ratio (90% CI)” value [1, 13] of the same compound?
A: The value was 0.997 (0.964‐1.03).

Q: What about the quantifiable predose concentrations ([1]; crossover periods, 14-day washout) of the same compound?
A: The quantifiable predose concentrations was < 5 % of their respective Cmax values.

Q: And the “decrease in CL/F” value ([1]; high-fat meal compared with after fasting, 30 mg oral)?
A: Its value is 13%.

Q: And the “increase in maximal drug concentration” value [1, 14]?
A: Its value is 14%.

Q: What about the “increase in plasma area under the concentration‐time curve” value [1, 14] of the same compound?
A: Its value is 14%.

Q: What about the half-life ([1]; human, plasma, po, 30 mg) of the same compound?
A: The half-life was 41.1 h.

Q: What about the “treatment‐emergent laboratory abnormalities” value ([2]; grade 2 hypoglycemia, grade 3 increased direct bilirubin) of the same compound?
A: Its value is 2 participants.

Q: And the “electrocardiographic or vital sign abnormalities reported as AEs” value ([2]; single 30-mg oral doses)?
A: The value was “No clinically significant electrocardiographic or vital sign abnormalities”.

Q: What about the “adverse events (grade 3/4, drug-related, serious, leading to discontinuation)” value ([2]; single 30-mg oral doses, fasted and fed, healthy adults) of the same compound?
A: The value was “No grade 3/4 adverse events (AEs), drug‐related AEs, or AEs leading to discontinuation were reported; also recorded: no AEs or serious AEs that led to discontinuation of the study drug”.

Q: And the “in vitro protein‐adjusted 90% inhibitory concentration” value (HIV‐1)?
A: Its value is 166 ng/mL.

Q: And the “Biopharmaceutics Drug Disposition Classification System class” value [3]?
A: The value was “class 2”.

Q: What about the passive permeability [3] of the same compound?
A: The passive permeability was “high”.

Q: What about the “binding to serum albumin” value (serum albumin) of the same compound?
A: Its value is “highly bound”.

Q: What about the metabolizing enzymes [4] of the same compound?
A: Its metabolizing enzymes is “primarily metabolized by uridine diphosphate glucuronosyltransferase (UGT)1A1”.

Q: What about the “substrate for intestinal uptake transporters such as OATP” value (OATP) of the same compound?
A: The value was “not a substrate”.

Q: What about the “effect of rifampin on cabotegravir exposures” value [5] of the same compound?
A: Its value is “significantly reduced”.

Q: And the AUC(0-inf) ([6]; read-out: AUC0‐∞)?
A: The AUC(0-inf) was 146 µg·h/mL.

Q: What about the “median time to peak plasma concentration (tmax)” value [6] of the same compound?
A: The value was 2 h.

Q: What about the “plasma apparent terminal‐phase half‐life (t1/2)” value [6] of the same compound?
A: The value was “approximately 38.5 hours”.

Q: What about the “half‐life, geometric mean (95% confidence interval)” value [7] of the same compound?
A: The value was 38.6 h.

Q: And the “effect of a moderate-fat meal (30% fat, ∼670 calories) on PK” value [8]?
A: Its value is “did not significantly affect”.

Q: What about the “dose proportionality of trough concentration” value [9] of the same compound?
A: Its value is “increase in proportional to dose”.

Q: What about the “dose proportionality of AUC and Cmax” value ([9]; dose increased from 30 to 60 mg, ref Supplemental Data) of the same compound?
A: Its value is “less‐than‐dose‐proportional”.

Q: Which results are given for `C[C@@H]1CCO[C@H]2Cn3cc(C(=O)NCc4ccc(F)cc4F)c(=O)c(O)c3C(=O)N12` [Dolutegravir]?
A: increase in plasma AUC0‐∞ ([10]; single-dose dolutegravir 50 mg with high-fat meal): 66%; increase in plasma AUC0‐∞ ([10]; single-dose dolutegravir 50 mg with low-fat meal): 33%; increase in plasma AUC0‐∞ ([10]; single-dose dolutegravir 50 mg with moderate-fat meal): 41%

Q: Which “increase in AUC from time 0 to 12 hours” value ([11]; raltegravir 400 mg twice daily with a high-fat meal) does the source give for `Cc1nnc(C(=O)NC(C)(C)c2nc(C(=O)NCc3ccc(F)cc3)c(O)c(=O)n2C)o1` [Raltegravir] here?
A: The value was 2 fold.

Q: And the “increase in AUC from time 0 to last observation” value ([11]; raltegravir 1200 mg (2 × 600 mg) once daily, following a high-fat meal)?
A: Its value is 1.9%.

Q: And the “decrease in AUC from time 0 to last observation” value ([11]; raltegravir 1200 mg (2 × 600 mg) once daily, following a low-fat meal)?
A: The value was 42%.
